KCNQ1 block: inhibitors of human KCNQ1 potassium channel. CHO-K1 KCNQ1, FluxOR thallium flux fluorescence; active compounds read high. P51787. B-score at 10 µM. AID 2642. actives 1.3% (n = 310,000);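 active = compounds whose thallium flux B-score, printed positive for inhibition, exceeds three library SD while starting fluorescence stays within three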;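 note: channel opened by potassium depolarization with thallium stimulus after 20 min compound exposure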
KCNK9 block: inhibitors of human KCNK9 two-pore domain potassium channel; actives 1.2% (n = 310,000); HEK293 KCNK9, FluxOR thallium flux fluorescence; active compounds read low; B-score at 10 µM;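 active = ratio B-score over 3 SD below the library mean, with starting fluorescence within 5 SD of its mean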;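 note: negative B-score means less thallium flux so channel inhibition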
KCNK3 inh: human KCNK3 channel inhibition, primary screen; CHO-KCNK3 thallium flux, FluxOR fluorescence; active compounds read low; B-score at 10 µM; actives 0.84% (n = 340,000);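 active = B-score under library mean minus 4 SD, starting fluorescence ratio at most library mean plus 5 SD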;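 note: more negative B-score means stronger inhibition of thallium flux through KCNK3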
Kir21 inh: inhibitors of mouse Kir2.1 inward-rectifier potassium channel | HEK293-Kir2.1, FluxOR thallium flux fluorescence; active compounds read low | B-score at 10 µM | actives 0.85% (n = 310,000) | AID 1672;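 active = fluorescence ratio B-score at or below minus 3 SD of library scores, with starting-brightness B-score within 2 SD, cut at about -4.2 in these data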;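 note: channel flux triggered by added potassium and thallium sulfate stimulus; B-score of peak minus minimum fluorescence over baseline after thallium stimulus; more negative B-score means stronger Kir2.1 block with less thallium influx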
hERG rescue: compounds protecting human hERG from proarrhythmic drug block; Q12809; CHO-hERG, FluxOR thallium flux, dofetilide IC70 present; activation (rescue from dofetilide block), less the hit threshold, % at 10 µM; actives 0.51% (n = 310,000); AID 1511;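 active = activation above the mean of controls blocked by dofetilide plus 5 SD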;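 note: thallium influx through hERG after potassium depolarization seen as dye fluorescence rise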
KCNQ1 pot: human KCNQ1 channel potentiation or activation. CHO-K1 KCNQ1, thallium flux FluxOR fluorescence; active compounds read high. P51787. actives 0.35% (n = 310,000). AID 2648. B-score at 10 µM;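 active = fluorescence ratio B-score, a plate-corrected score, at least three library SD, with initial intensity B-score within 5 SD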
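Schedule – 37 °C overnight plating, 90-min dark dye load, 20-min compound pretreatment · System – stable KCNQ1 CHO-K1 line · Probe or stimulus – thallium- and potassium-containing depolarizing buffer · Measured by – kinetic FluxOR fluorescence, 10 s baseline plus 110 s post-stimulus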
KCNK9 inh conf: confirmation of human KCNK9 potassium channel inhibitors. inhibition, % at 10 µM. HEK293 KCNK9 cells, FluxOR thallium flux fluorescence. shares compounds with KCNK9 block. AID 492992. actives 43% (n = 4,900);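 active = thallium signal inhibited by more than 5 SD of the compound-free buffer control wells, on both duplicate plates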;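 note: 0% = assay buffer control wells without compound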
Kir2-1 spec: selectivity of KCNK9 modulators against mouse Kir2.1; shares compounds with KCNK9 block; Kir2.1 cells, FluxOR thallium flux fluorescence; inhibition, % at 10 µM; actives 4% (n = 4,900);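 active = thallium signal drop more than 5 SD beyond the mean of the no-compound control wells, seen in both duplicate plates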;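 note: signal is fluorescence rise after thallium addition divided by baseline fluorescence; plate controls were assay buffer only for no effect and full block by chlorpromazine control for full effect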
HEK293 Tl ctr: second counter-screen for KCNK9 modulators: effect in non-induced cells; non-induced KCNK9-HEK293, FluxOR thallium flux; AID 492997; inhibition, % at 10 µM; shares compounds with KCNK9 block; actives 40% (n = 4,900);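 active = thallium signal drop beyond 5 SD of the untreated control mean, on both duplicate plates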;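 note: plate controls were buffer only IC0 wells for no effect and SID17386958 at its maximal inhibitory level for full effect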
Active calls of the source: *; i = inactive; / = no result given. A selection: hits, their analogues and other compounds. The true share with any hit is near 3.8%.

SMILES	KCNQ1 block	KCNK9 block	KCNK3 inh	Kir21 inh	hERG rescue	KCNQ1 pot	KCNK9 inh conf	Kir2-1 spec	HEK293 Tl ctr
COc1ccc(C(OCC(O)CN(C)C2CCCCC2)c2ccc(OC)cc2)cc1 (stereo not drawn)	i	i	i	-2.4	-11	i	/	/	/
CCCCn1c(SCC(=O)c2ccccc2)nc2ccsc2c1=O	i	-16*	i	1.6	-7	i	30%*	i	28%*
COCCNC(=O)c1cc2cc(Cl)cc(Cl)c2oc1=O	i	i	i	0.73	-13	i	/	/	/
CSCC(=O)N1CCC(Oc2cccc(C(=O)NCc3ccccn3)c2)CC1	i	i	i	-0.4	-6	i	/	/	/
CN1CCN(C(=S)Nc2cc([N+](=O)[O-])ccc2Cl)CC1	/	/	i	/	/	/	/	/	/
O=C(Cc1cccc2ccccc12)NCCOc1ccccc1F	i	i	i	-0.6	4	i	/	/	/
OCC1(Cc2cccc(C(F)(F)F)c2)CCN(Cc2cc(F)cc(F)c2)CC1	i	i	i	1.3	-23	i	i	i	i
O=C(O)CCC(=O)Nc1cccc(-c2nnc(-c3ccccc3)o2)c1	i	i	i	1.9	-1	i	/	/	/
COc1ccc(-c2nnn(CC(=O)N(CC(=O)NC3CCCC3)c3ccccc3F)n2)cc1OC	i	i	i	-0.97	-9	i	/	/	/
CCOC(=O)Cn1cnc2scc(-c3ccc(C)cc3)c2c1=O	i	i	i	0.79	-12	i	i	i	i
Oc1c(C=C2N=c3ccccc3=N2)sc(=S)n1-c1ccccc1	i	i	i	0.78	-8	i	/	/	/
CC(=O)Nc1ccccc1OCC(=O)NCCC1=CCCCC1	i	i	i	-1.2	-8	i	/	/	/
COc1ccc(C2=NNC(c3cc(Cl)cc4c3OCOC4)C2)c(O)c1 (stereo not drawn)	i	i	/	0.05	-12	i	/	/	/
Cc1cccc(NNC(=O)C2CCC2)c1	i	i	i	1.8	-11	i	/	/	/
O=C(NCc1ccco1)C1CCN(c2ccc(S(=O)(=O)N3CCOCC3)cc2[N+](=O)[O-])CC1	i	-9.3*	i	0.06	-5	i	i	i	i
Cc1c(C(=O)Nc2nc3ccccc3[nH]2)cccc1[N+](=O)[O-]	i	-8.4*	i	1.8	-5	i	47%*	i	26%*
Cc1onc(-c2c(F)cccc2Cl)c1C(=O)OCC(=O)NC(c1ccccc1)c1ccccc1	i	-8.3*	i	0.06	-12	i	25%*	i	29%*
Cc1nn(-c2ccccc2)c(N)c1Sc1ccc([N+](=O)[O-])cc1	i	-13*	i	-0.72	-16	i	73%*	i	34%*
NC(=O)c1cc(C(=O)c2ccc(Cl)cc2)c[nH]1	i	i	i	1.3	-2	i	/	/	/
CCCCN(CC)c1nc(N)c(C#N)c(CC#N)c1C#N	i	-11*	i	-0.03	-7	i	33%*	i	32%*
CCn1c(NC(C)=O)c(-c2ccccc2Cl)c(=O)c2ccccc21	i	i	i	2.1	2	i	/	/	/
CC(C1CC2CCC1C2)n1c(-c2cccs2)n[nH]c1=S (stereo not drawn)	i	-11*	i	-0.02	-4	i	54%*	i	i
Brc1ccccc1OCCNCc1ccccc1	i	i	i	-1.3	-9	i	/	/	/

From PubChem
